Assays:
[1] = Regional brain distribution in rat cortex was determined after 2 min of intravenous administration of the compound; [125I]- is used as radioactive isotope; format: ADME; details: in vivo
Method in brief: (§1)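 Rats, three per group, injected with 10 μCi tracer in 0.2 mL saline via the femoral vein under ether anesthesia and killed by cardiac excision at the stated time. Cortex (frontal plus occipital), striatum, hippocampus, cerebellum and hypothalamus were dissected, weighed and gamma-counted. Values are % dose/g, calculated by comparison with counts of a 100-fold diluted aliquot of the injected dose.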

[2] = Regional brain distribution in rat striatum was determined after 2 min of intravenous administration of the compound; [125I]- is used as radioactive isotope; format: ADME, tissue-based; details: in vivo; method in brief: as §1
[3] = Distribution ratio in striatum and cerebellum was determined after 60 min of intravenous administration of the compound; [125I]- is used as radioactive isotope; format: ADME, tissue-based; details: rat, 1 h
Method in brief: (§2)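 Rats, three per group, given 10 μCi tracer in 0.2 mL saline into the femoral vein under ether anesthesia, then killed by cardiac excision at the stated time. Brain regions were dissected, weighed and counted. Percent dose/g was calculated against a 1% diluted aliquot of the injected dose. The ratio is (region − cerebellum)/cerebellum on a % dose/g basis, with cerebellum as background.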

[4] = Regional brain distribution in rat striatum was determined after 30 min of intravenous administration of the compound; [125I]- is used as radioactive isotope; format: ADME, tissue-based; details: in vivo, 0.5 h; method in brief: as §1
[5] = Regional brain distribution in rat striatum was determined after 60 min of intravenous administration of the compound; [125I]- is used as radioactive isotope; format: ADME, tissue-based; details: in vivo, 1 h; method in brief: as §1
[6] = Distribution ratio in striatum and cerebellum was determined after 2 min of intravenous administration of the compound; [125I]- is used as radioactive isotope; format: ADME, tissue-based; details: rat; method in brief: as §2
[7] = Distribution ratio in hippocampus and cerebellum was determined after 30 min of intravenous administration of the compound; [125I]- is used as radioactive isotope; format: ADME, tissue-based; details: rat, 0.5 h
Method in brief: (§3)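 After femoral-vein injection of 10 μCi [¹²⁵I] tracer in 0.2 mL saline under ether anaesthesia (three rats per group), brain regions were dissected, weighed and counted: cortex (frontal plus occipital), hippocampus, hypothalamus and cerebellum. %dose/g was calculated against a diluted injected-dose standard. Ratio = (region − cerebellum)/cerebellum on a %dose/g basis, with cerebellum as the background region.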

[8] = Distribution ratio in hippocampus and cerebellum was determined after 240 min of intravenous administration of the compound; [125I]- is used as radioactive isotope; format: ADME, tissue-based; details: rat, 4 h; method in brief: as §3
[9] = Distribution ratio in hypothalamus and cerebellum was determined after 24 hours of intravenous administration of the compound; [125I]- is used as radioactive isotope; format: ADME, tissue-based; details: rat; method in brief: as §3
[10] = Distribution ratio in cortex and cerebellum was determined after 30 min of intravenous administration of the compound; [125I]- is used as radioactive isotope; format: ADME, tissue-based; details: rat, 0.5 h; method in brief: as §3
[11] = Distribution ratio in cortex and cerebellum was determined after 60 min of intravenous administration of the compound; [125I]- is used as radioactive isotope; format: ADME, tissue-based; details: rat, 1 h; method in brief: as §3
[12] = Regional brain distribution in rat striatum was determined after 240 min of intravenous administration of the compound; [125I]- is used as radioactive isotope; format: ADME, tissue-based; details: in vivo, 4 h; method in brief: as §1
[13] = Regional brain distribution in rat cerebellum was determined after 60 min of intravenous administration of the compound; [125I]- is used as radioactive isotope; format: ADME, tissue-based; details: in vivo, 1 h; method in brief: as §1
[14] = Regional brain distribution in rat striatum was determined after 11 hours of intravenous administration of the compound; [125I]- is used as radioactive isotope; format: ADME, tissue-based; details: in vivo; method in brief: as §1
[15] = Regional brain distribution in rat cerebellum was determined after 11 hours of intravenous administration of the compound; [125I]- is used as radioactive isotope; format: ADME, tissue-based; details: in vivo; method in brief: as §1
[16] = Regional brain distribution in rat hippocampus was determined after 240 min of intravenous administration of the compound; [125I]- is used as radioactive isotope; format: ADME, tissue-based; details: in vivo, 4 h; method in brief: as §1
[17] = Regional brain distribution in rat hippocampus was determined after 24 hours of intravenous administration of the compound; [125I]- is used as radioactive isotope; format: ADME, tissue-based; details: in vivo; method in brief: as §1
[18] = Regional brain distribution in rat hypothalamus was determined after 120 min of intravenous administration of the compound; [125I]- is used as radioactive isotope; format: ADME, tissue-based; details: in vivo, 2 h; method in brief: as §1
[19] = Biodistribution in rat liver was determined after 2 min of intravenous administration of the compound; [125I]- is used as radioactive isotope; format: ADME, organism-based; details: in vivo
Method in brief: (§4)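 Rats under ether anesthesia, three per group, received 10 μCi tracer in 0.2 mL saline into the femoral vein. They were killed by cardiac excision under ether at each time point. Organs were removed, weighed and counted. Percent dose per organ was calculated against a 1%-of-injected-dose standard counted at the same time.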

[20] = Biodistribution in rat blood was determined after 60 min of intravenous administration of the compound; [125I]- is used as radioactive isotope; format: ADME, organism-based; details: in vivo, 1 h; method in brief: as §4
[21] = Biodistribution in rat thyroid was determined after 11 hours of intravenous administration of the compound; [125I]- is used as radioactive isotope; format: ADME, organism-based, Thyroid gland; details: in vivo
Method in brief: (§5)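 Rats, three per group, under ether anaesthesia, received 10 μCi of [¹²⁵I]-labelled tracer in 0.2 mL saline into the femoral vein. They were killed by cardiac excision under ether at each time point. Organs were removed, weighed and counted. Percent dose per organ was calculated against counts of a 1% aliquot of the injected dose (100-fold diluted) counted at the same time.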

[22] = Biodistribution in rat kidney was determined after 2 min of intravenous administration of the compound; [125I]- is used as radioactive isotope; format: ADME, organism-based; details: in vivo; method in brief: as §4
[23] = Biodistribution in rat liver was determined after 30 min of intravenous administration of the compound; [125I]- is used as radioactive isotope; format: ADME, organism-based; details: in vivo, 0.5 h; method in brief: as §4
[24] = Biodistribution in rat lung was determined after 120 min of intravenous administration of the compound; [125I]- is used as radioactive isotope; format: ADME, organism-based; details: in vivo, 2 h; method in brief: as §4
[25] = Biodistribution in rat muscle was determined after 2 min of intravenous administration of the compound; [125I]- is used as radioactive isotope; format: ADME, organism-based, Muscle tissue; details: in vivo; method in brief: as §5
[26] = Biodistribution in rat heart was determined after 6 hours of intravenous administration of the compound; [125I]- is used as radioactive isotope; format: ADME, organism-based; details: in vivo; method in brief: as §4
[27] = Biodistribution in rat spleen was determined after 60 min of intravenous administration of the compound; [125I]- is used as radioactive isotope; format: ADME, organism-based; details: in vivo, 1 h; method in brief: as §5
[28] = Biodistribution in rat thyroid was determined after 30 min of intravenous administration of the compound; [125I]- is used as radioactive isotope; format: ADME, organism-based, Thyroid gland; details: in vivo, 0.5 h; method in brief: as §5
[29] = Biodistribution in rat kidney was determined after 60 min of intravenous administration of the compound; [125I]- is used as radioactive isotope; format: ADME, organism-based; details: in vivo, 1 h; method in brief: as §4
[30] = Biodistribution in rat lung was determined after 11 hours of intravenous administration of the compound; [125I]- is used as radioactive isotope; format: ADME, organism-based; details: in vivo; method in brief: as §4
[31] = Biodistribution in rat heart was determined after 11 hours of intravenous administration of the compound; [125I]- is used as radioactive isotope; format: ADME, organism-based; details: in vivo; method in brief: as §4
[32] = Biodistribution in rat kidney was determined after 6 hours of intravenous administration of the compound; [125I]- is used as radioactive isotope; format: ADME, organism-based; details: in vivo; method in brief: as §4
[33] = Biodistribution in rat liver was determined after 11 hours of intravenous administration of the compound; [125I]- is used as radioactive isotope; format: ADME, organism-based; details: in vivo; method in brief: as §4
[34] = Biodistribution in rat liver was determined after 24 hours of intravenous administration of the compound; [125I]- is used as radioactive isotope; format: ADME, organism-based; details: in vivo; method in brief: as §4

Question: Which Dose/g [1] does the source give for `CN(C)Cc1ccccc1Oc1ccc(I)cc1N` here?
Answer: 1.16%

Question: What about the Dose/g [2] of the same molecule?
Answer: 0.77%

Question: What about the Dose/g [3] of the same molecule?
Answer: 1.51%

Question: What about the Dose/g [4] of the same molecule?
Answer: 1.16%

Question: What about the Dose/g [5] of the same molecule?
Answer: 1.02%

Question: What about the Dose/g [6] of the same molecule?
Answer: 0.01%

Question: What about the Dose/g [7] of the same molecule?
Answer: 0.68%

Question: What about the Dose/g [8] of the same molecule?
Answer: 2.47%

Question: And the Dose/g [9]?
Answer: 0.23%

Question: What about the Dose/g [10] of the same molecule?
Answer: 0.96%

Question: What about the Dose/g [11] of the same molecule?
Answer: 1.35%

Question: And the Dose/g [12]?
Answer: 0.24%

Question: What about the Dose/g [13] of the same molecule?
Answer: 0.41%

Question: What about the Dose/g [14] of the same molecule?
Answer: 0.01%

Question: What about the Dose/g [15] of the same molecule?
Answer: 0.01%

Question: And the Dose/g [16]?
Answer: 0.2%

Question: And the Dose/g [17]?
Answer: 0.004%

Question: What about the Dose/g [18] of the same molecule?
Answer: 0.92%

Question: And the Dose [19]?
Answer: 5.71%

Question: What about the Dose [20] of the same molecule?
Answer: 3.89%

Question: What about the Dose [21] of the same molecule?
Answer: 5.15%

Question: And the Dose [22]?
Answer: 4.27%

Question: And the Dose [23]?
Answer: 7.1%

Question: And the Dose [24]?
Answer: 0.88%

Question: And the Dose [25]?
Answer: 25.9%

Question: And the Dose [26]?
Answer: 0.08%

Question: What about the Dose [27] of the same molecule?
Answer: 0.47%

Question: What about the Dose [28] of the same molecule?
Answer: 0.15%

Question: And the Dose [29]?
Answer: 1.67%

Question: What about the Dose [30] of the same molecule?
Answer: 0.16%

Question: What about the Dose [31] of the same molecule?
Answer: 0.06%

Question: And the Dose [32]?
Answer: 0.55%

Question: And the Dose [33]?
Answer: 2.64%

Question: And the Dose [34]?
Answer: 1.83%

— ChEMBL document CHEMBL1137220, “2-(2-(dimethylaminomethyl)phenoxy)-5-iodophenylamine: an improved serotonin transporter imaging agent” (J Med Chem, 2004)
